# Results collected from several papers.
# Each line is one published result; the experiments were not run side by side.
# Organism: Escherichia coli
# Observed: microbial growth
Compound,technique,strain,time,notes,MIC
CC1(C)S[C@@H]2[C@H](NC(=O)[C@H](N)c3ccccc3)C(=O)N2[C@H]1C(=O)O,broth dilution,ATCC25922,,,4 mg/L
CCCCCCCCCCCC[N+](C)(C)Cc1ccccc1,,,,,63 µM
CC1(C)S[C@@H]2[C@H](NC(=O)[C@H](N)c3ccccc3)C(=O)N2[C@H]1C(=O)O,broth dilution,ATCC25922,12 h,,8 mg/L
Cc1ccc2[nH]nc(-c3nnc(Nc4ccc(Cl)c(Cl)c4)s3)c2c1,,ATCC25922,,,140 mg/L
COc1cc2cc(CNCCC3CCN(C4CCCC4)CC3)c(SCc3ccccc3)nc2c(OC)c1OC,broth dilution,,,,> 128 mg/L
CCN1CCN(c2cc3c(cc2F)c(=O)c(C(=O)O)cn3C2CC2)CC1,broth dilution,ATCC25922,,,0.0625 mg/L
O=C(O)c1cn(C2CC2)c2cc(N3CCNCC3)c(F)cc2c1=O,broth dilution,ATCC25922,16 h,,0.1 µM
Cc1cc(O)cc(Nc2nnc(-c3n[nH]c4ccc(C)cc34)s2)c1,,ATCC25922,,,176 mg/L
Brc1ccc2nc(SCc3ccccc3)c(CNCCC3CCN(C4CCCC4)CC3)cc2c1,broth dilution,,,,32 mg/L
C[C@H]1COc2c(N3CCN(C)CC3)c(F)cc3c(=O)c(C(=O)O)cn1c23,,,,,≤ 0.12 mg/L
Cc1ccc2[nH]nc(-c3nnc(Nc4ccc(C(F)(F)F)cc4)s3)c2c1,,ATCC25922,,,43.3 mg/L
CN1CCN(CCNCc2cc3ccccc3nc2SCc2ccccc2)CC1,broth dilution,,,,64 mg/L
Cc1cc(Nc2nnc(-c3n[nH]c4ccc(C)cc34)s2)cc([N+](=O)[O-])c1,,ATCC25922,,,166 mg/L
CC[C@H]1OC(=O)[C@H](C)[C@@H](O[C@H]2C[C@@](C)(OC)[C@@H](O)[C@H](C)O2)[C@H](C)[C@@H](O[C@@H]2O[C@H](C)C[C@H](N(C)C)[C@H]2O)[C@](C)(O)C[C@@H](C)CN(C)[C@H](C)[C@@H](O)[C@]1(C)O,broth dilution,,,,4 µM
Cc1onc(-c2ccccc2)c1C(=O)N[C@@H]1C(=O)N2[C@@H]1SC(C)(C)[C@@H]2C(=O)O,broth dilution,ATCC25922,,,< 0.5 mg/L
O=C(N[C@H](CO)[C@H](O)c1ccc([N+](=O)[O-])cc1)C(Cl)Cl,broth dilution,ATCC10536,,,3.12 mg/L
COc1ccc2ccc(O)c(/C=N/[C@H]3CCCC[C@H]3/N=C/c3ccc(OCCN4CCCCC4)cc3O)c2c1,broth dilution,,,clinical isolate,> 40 µM
CCOC(=O)C(C)c1n[nH]c2nc(N)[nH]c(=O)c2c1=O (stereo not drawn),broth dilution,BW25113,18 h,,> 100 mg/L
CC(=O)OCC1=C(C(=O)O)N2C(=O)[C@@H](NC(=O)Cc3cccs3)[C@H]2SC1,broth dilution,ATCC10536,,,3.12 mg/L
C[C@@H](O)[C@H]1C(=O)N2C(C(=O)O)=C(SCCN=CN)C[C@H]12,,,,,≤ 0.25 mg/L
CC(C)c1ccc(/C=C2\N=C(SCC(=O)O)N(c3ccccc3)C2=O)cc1,broth dilution,ATCC25 ATCC25922,,,15 mg/L
CC[C@H]1OC(=O)[C@H](C)[C@@H](O[C@H]2C[C@@](C)(OC)[C@@H](O)[C@H](C)O2)[C@H](C)[C@@H](O[C@@H]2O[C@H](C)C[C@H](N(C)C)[C@H]2O)[C@](C)(O)C[C@@H](C)CN(C)[C@H](C)[C@@H](O)[C@]1(C)O,,ATCC25922,,,< 98 mg/L
COc1cc2cc(CNCCN3CCN(C)CC3)c(SCc3ccccc3)nc2c(OC)c1OC,broth dilution,,,,> 128 mg/L
CC(=O)OCc1nn(C)c2nc(N)[nH]c(=O)c2c1=O,broth dilution,BW25113,18 h,,25 mg/L
C[C@H]1COc2c(N3CCN(C)CC3)c(F)cc3c(=O)c(C(=O)O)cn1c23,,ATCC25922,,drug-resistant strain,≤ 0.03 mg/L
CO/N=C(\C(=O)N[C@@H]1C(=O)N2C(C(=O)O)=C(CSc3nc(=O)c(=O)[nH]n3C)CS[C@H]12)c1csc(N)n1,broth dilution,ATCC25922,,,16 mg/L
CC(C)(O/N=C(\C(=O)N[C@@H]1C(=O)N2C(C(=O)[O-])=C(C[n+]3ccccc3)CS[C@H]12)c1csc(N)n1)C(=O)O,,,,,0.25 mg/L
CCN(CC)c1ccc(C=NC(=O)c2ccccc2)c(O)c1,broth dilution,ATCC25922,,,> 256 mg/L
Cc1ccc2[nH]nc(-c3nnc(Nc4ccc(Cl)c(Br)c4)s3)c2c1,,ATCC25922,,,247 mg/L
COc1ccc(N2N=C(C(=O)c3ccc(Nc4cnccn4)cc3)SC2=C(C#N)C#N)cc1,broth dilution,ATCC10536,,,6.25 mg/L
N[C@@H](Cc1c[nH]c2ccc(Cl)cc12)C(=O)O,,MG1655,18 h,,> 200 µM
N=c1sc(C(=O)c2ccc(Nc3cnccn3)cc2)nn1-c1ccccc1,broth dilution,ATCC10536,,,50 mg/L
CN(C)c1cc(NC(=O)CNC(C)(C)C)c(O)c2c1C[C@H]1C[C@H]3[C@H](N(C)C)C(O)=C(C(N)=O)C(=O)[C@@]3(O)C(O)=C1C2=O,,,,,≤ 0.5 mg/L
c1ccc(CSc2nc3ccc(-c4ccccc4)cc3cc2CNCc2ccc(CN3CCCC3)cc2)cc1,broth dilution,,,,> 128 mg/L
CC(=O)C1=NN(c2ccccc2)C(=C(C#N)C(=O)c2ccc(Nc3cnccn3)cc2)S1,broth dilution,ATCC10536,,,100 mg/L
COc1ccc2ccc(O)c(/C=N/[C@H]3CCCC[C@H]3/N=C/c3c(O)cccc3F)c2c1,broth dilution,,,clinical isolate,> 40 µM
CN1CCN(CCNCc2cc3cc(Br)ccc3nc2SCc2ccccc2)CC1,broth dilution,,,,16 mg/L
COc1ccc2ccc(O)c(/C=N/[C@H]3CCCC[C@H]3/N=C/c3ccc(-c4ccccc4)cc3O)c2c1,broth dilution,,,clinical isolate,> 40 µM
CN1CCN(CCNCc2cc3cc(-c4ccccc4)ccc3nc2SCc2ccccc2)CC1,broth dilution,,,,16 mg/L
Cc1ccc2[nH]nc(-c3nnc(Nc4ccc(F)cc4)s3)c2c1,,ATCC25922,,,51.9 mg/L
c1ccc(CSc2nc3ccccc3cc2CNCc2ccc(CN3CCCC3)cc2)cc1,broth dilution,,,,> 128 mg/L
COc1ccc(-n2nc(C(=O)c3ccc(Nc4cnccn4)cc3)sc2=N)cc1,broth dilution,ATCC10536,,,12.5 mg/L
